Values after ≈ are worked out from the molar mass of the structure shown.

The source of these data is ChEMBL document CHEMBL1649438, “Activities of ceftobiprole and other cephalosporins against extracellular and intracellular (THP-1 macrophages and keratinocytes) forms of methicillin-susceptible and methicillin-resistant Staphylococcus aureus” (Antimicrob Agents Chemother, 2009).

Experiment [1] relates to Staphylococcus aureus. Description: Antimicrobial activity against hospital-acquired vancomycin-intermediate Staphylococcus aureus NRS126 infected in human THP-1 cells assessed as bacterial count per mg of cell protein at low extracellular compound concentration after 24 hrs. It counts as functional. The gist of the method: (§1)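 Human THP-1 macrophage-like cells were infected with S. aureus to a postphagocytosis inoculum of 1.5 × 10^6 to 3.0 × 10^6 CFU/mg cell protein. Cells were then exposed 24 h to increasing extracellular antibiotic concentrations. Response was the log10 CFU change per mg protein from the postphagocytosis inoculum, n = 3. A Hill function was fitted on log-transformed axes. E0 and Emax were extrapolated to infinitely low and high concentrations. Cs was read by graphical interpolation. Concentrations were expressed as multiples of the broth MIC at pH 5.5 or pH 7.4.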

For experiment [2], the system named is Staphylococcus aureus. The experiment in a line: Antimicrobial activity against Panton-valentine leucocidin-positive community-acquired methicillin-resistant Staphylococcus aureus N4042228 infected in human THP-1 cells assessed as bacterial count per mg of cell protein at high extracellular compound concentration after 24 hrs. Type of experiment: functional. In outline:
(§2)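 THP-1 human macrophages infected with S. aureus (postphagocytosis inoculum 1.5 × 10^6 to 3.0 × 10^6 CFU/mg cell protein), then incubated 24 h with increasing extracellular antibiotic concentrations. Change in log10 CFU/mg cell protein from the postphagocytosis inoculum, n = 3. Hill function fitted on log-transformed data. Low-concentration value (E0) and high-concentration value (Emax) are extrapolated. Where a pH is given, concentrations are expressed as multiples of the broth MIC at that pH.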

Experiment [3] has as its system Staphylococcus aureus. Description: Antimicrobial activity against Panton-valentine leucocidin-positive community-acquired methicillin-resistant Staphylococcus aureus N4090440 infected in human THP-1 cells assessed as bacterial count per mg of cell protein at high extracellular compound concentration after 24 hrs at pH 5.5. Type of experiment: functional. In outline: as §2

For experiment [4], the system named is Staphylococcus aureus. Description: Bacteriostatic activity against Panton-valentine leucocidin-positive community-acquired methicillin-resistant Staphylococcus aureus N4090440 infected in human THP-1 cells assessed as change in bacterial count after 24 hrs at pH 5.5. It counts as functional. In outline: (§3)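 THP-1 macrophages infected as described previously, with a postphagocytosis inoculum of 1.5 × 10⁶ to 3.0 × 10⁶ CFU/mg cell protein. Cells were exposed 24 h to increasing extracellular antibiotic concentrations. Response is the change in log10 CFU/mg protein from the inoculum (n = 3), fitted to a Hill function. E0 and Emax were extrapolated to infinitely low and high concentrations. EC50 and static concentration (graphical interpolation) are expressed as multiples of the broth MIC at pH 5.5 or 7.4.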

The subject of experiment [5] is Staphylococcus aureus. The experiment in a line: Antimicrobial activity against Panton-valentine leucocidin-positive community-acquired methicillin-resistant Staphylococcus aureus STA 228 infected in human THP-1 cells assessed as bacterial count per mg of cell protein at high extracellular compound concentration after 24 hrs at pH 5.5. It counts as functional. In outline: as §2

For experiment [6], the system named is Staphylococcus aureus. The experiment in a line: Bacteriostatic activity against Panton-valentine leucocidin-positive community-acquired methicillin-resistant Staphylococcus aureus STA 228 infected in human THP-1 cells assessed as change in bacterial count after 24 hrs at pH 5.5. It counts as functional. The gist of the method:
as §3

Experiment [7] deals with Staphylococcus aureus. The experiment in a line: Antimicrobial activity against methicillin-susceptible Staphylococcus aureus […] infected in human THP-1 cells assessed as change in bacterial count after 24 hrs at pH 5.5. It counts as functional, organism-based. The following applies: THP-1, 24 h. In outline:
as §3

Experiment [8] deals with Staphylococcus aureus. Description: Antimicrobial activity against hospital-acquired vancomycin-intermediate Staphylococcus aureus NRS18 infected in human THP-1 cells assessed as change in bacterial count after 24 hrs at pH 5.5. Type of experiment: functional, organism-based. The note with it: NRS18, THP-1, 24 h. The gist of the method:
as §3

In experiment [9] the test system is Staphylococcus aureus. The experiment in a line: Ratio of MIC for beta-lactamase-negative methicillin-susceptible Staphylococcus aureus ATCC 25923 by microdilution method at pH 7.4 to ratio of MIC for beta-lactamase-negative methicillin-susceptible Staphylococcus aureus ATCC 25923 by microdilution method at pH 5.5. Type of experiment: functional. In outline: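 MICs were measured by broth microdilution, with the broth adjusted to pH 7.4 or pH 5.5 before inoculation. pH was confirmed at the end of the assay to within ±0.1 unit. The value is the fold decrease in MIC between pH 7.4 and pH 5.5.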

Experiment [10] concerns Staphylococcus aureus. The experiment in a line: Antimicrobial activity against methicillin-susceptible Staphylococcus aureus ATCC 25923 infected in human keratinocytes assessed as change in bacterial count after 24 hrs. Type of experiment: functional, organism-based. The following applies: ATCC 25923, 24 h. In outline:
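Primary human skin keratinocytes were grown in defined keratinocyte serum-free medium and infected with S. aureus to 1.5 × 10^6 to 3.0 × 10^6 CFU/mg cell protein. Cells were exposed 24 h to increasing extracellular concentrations. Response was the log10 CFU change from the postphagocytosis inoculum, fitted by a Hill equation with slope 1. Cs is the concentration giving CFU equal to the original inoculum, found by graphical interpolation.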

The next experiment deals with T1, MecA (Staphylococcus aureus, UniProt Q7DHH4).
T1 sequence (Q7DHH4 whole entry): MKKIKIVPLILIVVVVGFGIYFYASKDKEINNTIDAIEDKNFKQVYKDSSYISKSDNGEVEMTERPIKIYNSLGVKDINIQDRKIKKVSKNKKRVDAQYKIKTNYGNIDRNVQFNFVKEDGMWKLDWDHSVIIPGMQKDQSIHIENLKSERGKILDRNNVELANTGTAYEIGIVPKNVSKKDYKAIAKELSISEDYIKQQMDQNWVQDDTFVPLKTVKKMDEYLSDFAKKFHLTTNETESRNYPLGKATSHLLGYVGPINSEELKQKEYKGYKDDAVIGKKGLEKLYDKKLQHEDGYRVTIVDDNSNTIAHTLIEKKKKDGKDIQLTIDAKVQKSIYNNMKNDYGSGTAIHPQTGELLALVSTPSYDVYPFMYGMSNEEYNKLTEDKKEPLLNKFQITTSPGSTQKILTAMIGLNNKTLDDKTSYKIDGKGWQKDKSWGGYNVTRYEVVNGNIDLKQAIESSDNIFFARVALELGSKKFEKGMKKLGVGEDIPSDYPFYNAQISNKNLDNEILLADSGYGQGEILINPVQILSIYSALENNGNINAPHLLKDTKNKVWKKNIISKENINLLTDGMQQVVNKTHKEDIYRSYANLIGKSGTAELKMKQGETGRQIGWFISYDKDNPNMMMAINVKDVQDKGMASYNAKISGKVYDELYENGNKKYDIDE
Description: Binding affinity to Staphylococcus aureus ATCC […] PBP2a by Western blotting at pH 7.4 in presence of 100 uM Bocillin FL. In outline:
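Soluble truncated PBP 2a (ΔM1-Y23) was expressed in E. coli Rosetta 2(DE3) and purified. It was preincubated 25 min at 37°C with increasing cephalosporin concentrations, then 100 μM Bocillin FL was added for 25 min at 37°C at pH 5.5 or 7.4. Samples were run on SDS-PAGE and blotted with anti-bodipy antibody plus HRP secondary. Bands were detected by chemiluminescence and quantified by densitometry.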

Experiment [11] has as its system Staphylococcus aureus. Description: Antimicrobial activity against hospital-acquired methicillin-resistant Staphylococcus aureus […] infected in human THP-1 cells assessed as bacterial count per mg of cell protein at high extracellular compound concentration after 24 hrs. It counts as functional. The gist of the method:
as §3

In experiment [12] the test system is Staphylococcus aureus. Description: Antimicrobial activity against hospital-acquired vancomycin-intermediate Staphylococcus aureus NRS18 infected in human THP-1 cells assessed as bacterial count per mg of cell protein at low extracellular compound concentration after 24 hrs. Type of experiment: functional. The gist of the method:
as §1

The subject of experiment [13] is Staphylococcus aureus. Description: Antimicrobial activity against hospital-acquired vancomycin-intermediate Staphylococcus aureus NRS18 infected in human THP-1 cells assessed as change in bacterial count after 24 hrs. Type of experiment: functional, organism-based. The note with it: NRS18, THP-1, 24 h. The gist of the method: as §3

In the case of `Nc1nc(/C(=N/O)C(=O)N[C@@H]2C(=O)N3C(C(=O)O)=C(/C=C4\CCN([C@@H]5CCNC5)C4=O)CS[C@H]23)ns1` [CEFTOBIPROLE], the log10cfu with Staphylococcus aureus [1] is 3.02; in the experiment with Staphylococcus aureus [2], -1.12; in the experiment with Staphylococcus aureus [3], -1.02; in the experiment on Staphylococcus aureus [5], -1.02; in the experiment on Staphylococcus aureus [11] it was -0.9; in the experiment on Staphylococcus aureus [12], 2.83. In addition, the Activity in the experiment with Staphylococcus aureus [4] and with Staphylococcus aureus [6] was 1.45 × MIC throughout. Moreover, the EC50 in the experiment with Staphylococcus aureus [7] turned out to be 0.41 × MIC; in the experiment with Staphylococcus aureus [8], 0.77 ×MIC; with Staphylococcus aureus [10] it was 0.35 µg/mL (≈ 0.655 µM); in the experiment with Staphylococcus aureus [13], 0.26 µg/mL (≈ 0.486 µM). Further, the “fold change (FC)” value in the experiment on Staphylococcus aureus [9] is 2. On MecA, the half-maximal inhibitory concentration (IC50) was determined as 8 µM.
